SMILES strings stand for the structures. The source made the active and inactive calls. No cut-off for these calls is given here.

Assay type in all cases: functional
Assay [1] has as its system Radical scavenging activity. The assay is described as follows: Antioxidant activity assessed as DPPH radical scavenging activity at 20 uM after 30 mins. The procedure, abridged:
(§1)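 DPPH scavenging: test sample in EtOH added to 0.1 M acetic acid buffer pH 5.5 plus 0.5 mM DPPH EtOH solution (stock); stood 30 min at room temperature; absorbance read at 517 nm, activity given as change in optical density. Standards alpha-tocopherol and L-cysteine.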

The subject of assay [2] is Radical scavenging activity. The experiment in a line: Antioxidant activity assessed as DPPH radical scavenging activity at 40 uM after 30 mins. The essentials: as §1
(DPPH is a stable violet radical that fades when it is reduced.)

Assay [3] has as its system Radical scavenging activity. The experiment in a line: Antioxidant activity assessed as DPPH radical scavenging activity at 80 uM after 30 mins. The essentials:
as §1

In assay [4] the test system is Radical scavenging activity. The experiment in a line: Antioxidant activity assessed as DPPH radical scavenging activity at 10 uM after 30 mins. The essentials:
as §1

The nature of assay [5]: Antioxidant activity at 0.5 mM by ferric-thiocyanate method. The essentials: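 Linoleic acid peroxidation (ferric thiocyanate): sample (final 0.5 mM) with linoleic acid in EtOH/0.05 M phosphate buffer pH 7.0, kept dark at 40 °C for 5 days; aliquot diluted in 75% EtOH, ammonium thiocyanate and ferrous chloride in HCl added, absorbance at 500 nm read at 3 min. Control lacked compound; alpha-tocopherol and BHA standards.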

Turning to `N[C@@H](CS)C(=O)O`, the values for the deltaA in assay [1], in assay [2] and in assay [3] were 0.161, 0.355 and 0.754, respectively.

Take `Cc1c(C)c2c(c(C)c1O)CC[C@@](C)(CCC[C@H](C)CCC[C@H](C)CCCC(C)C)O2`: the results for the deltaA in assay [1], in assay [2] and in assay [4] were 0.471, 0.934 and 0.252, respectively.

With `CC(C)c1cc2c(cc1O)[C@@]1(C)CCCC(C)(C)[C@@H]1CC2`, the figures for the deltaA in assay [1], in assay [2] and in assay [3] were 0.081, 0.153 and 0.255, respectively. The outcome in assay [5] was Active.

Consider `COc1ccc(O)c(C(C)(C)C)c1.COc1ccc(O)cc1C(C)(C)C`, for which the result in assay [5] was Active.
